Source: ChEMBL document CHEMBL1122411 (J Med Chem, 1983)

Legend:
[1] = Tested for substrate activity of compound for Carboxypeptidase G1; set-up: species or system Mus musculus
Procedure, shortened: (§1)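 Cleavage by carboxypeptidase G₁ was followed as the A320 change on release of the pteroate. Conditions were 37 °C in 0.05 M potassium phosphate, pH 6.7, with 100 μM ZnSO₄. Enzyme was diluted in 1% BSA to give ΔA320 of 0.02–0.2/min. Km and Vmax came from Lineweaver-Burk plots. Ki came from competitive runs varying analogue against fixed MTX, or vice versa.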

[2] = Tested for substrate activity of compound for Carboxypeptidase G1 (exp 2); procedure, shortened: as §1
[3] = target: T1, Dihydrofolate reductase (Mus musculus) (UniProt P00375); assay: Binding affinity to Dihydrofolate reductase of L1210 cell line using [H]MTX as radioligand; format: cell-based
T1 sequence (whole entry): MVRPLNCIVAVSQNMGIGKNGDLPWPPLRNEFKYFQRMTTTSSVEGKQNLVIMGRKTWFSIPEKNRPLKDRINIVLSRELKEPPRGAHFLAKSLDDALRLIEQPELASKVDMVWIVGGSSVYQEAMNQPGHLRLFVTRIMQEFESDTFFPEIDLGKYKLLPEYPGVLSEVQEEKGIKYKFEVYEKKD
Procedure, shortened: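 Competitive [³H]MTX binding to dihydrofolate reductase from L1210 leukemia. Ascites cells from tumor-bearing mice were washed and lysed before use. The assay ran at 37 °C in 0.1 M potassium phosphate, pH 6.8. ID₅₀ was read as inhibition of radioligand binding, with MTX included in each experiment.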

[4] = target: T1, Dihydrofolate reductase (Mus musculus); assay: Binding affinity to Dihydrofolate reductase of L1210/R71 using spectrophotometric assay
Procedure, shortened: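 The enzyme was isolated from MTX-resistant L1210/R71 cultured cells and purified on MTX-agarose. The assay measured ΔA340 at 22 °C in 0.1 M Tris, pH 7.0, with 62 nM enzyme. Enzyme was preincubated 2 min with inhibitor and NADPH, and dihydrofolate was then added to start the reaction. ID₅₀ determined.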

L1210 = assay: cytotoxicity against L1210 cells; format: functional; conditions: Mus musculus, read-out: ID50 (the source's name)
Mus musculus [5] = organism: Mus musculus; assay: Percentage increase in life span after 16-18 days; format: functional
Procedure, shortened: (§2)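 Male B6D2F1J mice (20–25 g), randomized after i.p. inoculation with 10^5 L1210 ascitic leukemia cells on day 0. Drug in water, pH 7.5–8.0, given i.p. on a q2d×5, qd×9 (from day 1) or b.i.d.×10 schedule; 5 mice per group. %ILS = [(T/C) − 1]100 from median survival days of treated versus control mice. Range is survival days.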

Mus musculus [6] = organism: Mus musculus; assay: Percentage increase in life span after 17-19 days; format: functional; procedure, shortened: as §2
Mus musculus [7] = organism: Mus musculus; assay: Percentage increase in life span after 8-17 days; format: functional; procedure, shortened: as §2
Mus musculus [8] = organism: Mus musculus; assay: Percentage increase in life span after 9-11 days; format: functional; procedure, shortened: as §2
Mus musculus [9] = organism: Mus musculus; assay: Percentage increase in life span after 9-24 days; format: functional; procedure, shortened: as §2
Mus musculus [10] = organism: Mus musculus; assay: Percentage increase in life span after 10-24 days; format: functional; procedure, shortened: as §2
Mus musculus [11] = organism: Mus musculus; assay: Percentage increase in life span after 12-16 days; format: functional; procedure, shortened: as §2
Mus musculus [12] = organism: Mus musculus; assay: Percentage increase in life span after 12-19 days; format: functional; procedure, shortened: as §2
Mus musculus [13] = organism: Mus musculus; assay: (§3) Percentage increase in life span after 12-20 days; format: functional; procedure, shortened: as §2
Mus musculus [14] = organism: Mus musculus; assay: as §3; format: functional; procedure, shortened: as §2; remark: listed apart in the source
Mus musculus [15] = organism: Mus musculus; assay: Percentage increase in life span after 12-22 days; format: functional; procedure, shortened: as §2
Mus musculus [16] = assay: Weight change on day 7 in L1210 Lymphoid Leukemia in mice at a dose of 12 mg/kg/day (b.i.d. x10); format: functional
Procedure, shortened: (§4)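 Male B6D2F₁J mice (20–25 g) bearing ip L1210 ascites (10⁵ cells, day 0) were used, 5 per group. Drug was given ip in water at pH 7.5–8.0 from day 1 on q2d×5, qd×9 or b.i.d.×10 schedules. Animals were weighed after 7 days and percent weight change recorded.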

Mus musculus [17] = assay: Weight change on day 7 in L1210 Lymphoid Leukemia in mice at a dose of 15 mg/kg/day (b.i.d. x10); format: functional; procedure, shortened: as §4
Mus musculus [18] = assay: Weight change on day 7 in L1210 Lymphoid Leukemia in mice at a dose of 20 mg/kg/day (qdx9); format: functional; procedure, shortened: as §4
Mus musculus [19] = assay: Weight change on day 7 in L1210 Lymphoid Leukemia in mice at a dose of 2 mg/kg/day (qdx9); format: functional; procedure, shortened: as §4
Mus musculus [20] = assay: Toxicity in mice after 12-16 days at a dose of 20 mg/kg/day; value is 14/9; format: functional
Mus musculus [21] = assay: Toxicity in mice after 12-19 days at a dose of 8 mg/kg/day; value is 12/8.5; format: functional
Mus musculus [22] = assay: Toxicity in mice after 12-20 days at a dose of 20 mg/kg/day; value is 13/9; format: functional
Mus musculus [23] = assay: Toxicity in mice after 12-20 days at a dose of 40 mg/kg/day; value is 14/9; format: functional
Mus musculus [24] = assay: Toxicity in mice after 12-22 days at a dose of 60 mg/kg/day; value is 21/9; format: functional
Mus musculus [25] = assay: Toxicity in mice after 16-18 days at a dose of 9 mg/kg/day; value is 17/9; format: functional
Mus musculus [26] = assay: Toxicity in mice after 17-19 days at a dose of 40 mg/kg/day; value is 18/9; format: functional
Mus musculus [27] = assay: Toxicity in mice after 8-17 days at a dose of 4 mg/kg/day; value is 11/8.5; format: functional
Mus musculus [28] = assay: Toxicity in mice after 9-11 days at a dose of 2 mg/kg/day; value is 10/8.5; format: functional
Mus musculus [29] = assay: Toxicity in mice after 9-24 days at a dose of 12 mg/kg/day; value is 18/9; format: functional
Mus musculus [30] = assay: Weight change on day 7 in L1210 Lymphoid Leukemia in mice at a dose of 40 mg/kg/day (qdx9); format: functional
Procedure, shortened: (§5)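 Male B6D2F1J mice (20–25 g) were inoculated i.p. with 10⁵ L1210 ascites cells on day 0 and randomized into groups of 5. Drug in water at pH 7.5–8.0 was given i.p. daily for 9 days (qd×9) from day 1. Animals were weighed after 7 days, and the % body-weight change was recorded under a standard NCI protocol.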

Mus musculus [31] = assay: Weight change on day 7 in L1210 Lymphoid Leukemia in mice at a dose of 4 mg/kg/day (qdx9); format: functional; procedure, shortened: as §5
Mus musculus [32] = assay: Weight change on day 7 in L1210 Lymphoid Leukemia in mice at a dose of 60 mg/kg/day (qdx9); format: functional; procedure, shortened: as §5
Mus musculus [33] = assay: Toxicity in mice after 10-24 days at a dose of 15 mg/kg/day; value is 21/9; format: functional
Mus musculus [34] = assay: Weight change on day 7 in L1210 Lymphoid Leukemia in mice at a dose of 8 mg/kg/day (qdx9); format: functional; procedure, shortened: as §5
Mus musculus [35] = assay: Weight change on day 7 in L1210 Lymphoid Leukemia in mice at a dose of 9 mg/kg/day (b.i.d. x10); format: functional
Procedure, shortened: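 L1210 ascitic leukemia was implanted i.p. (10⁵ cells, day 0) in male B6D2F1J mice of 20–25 g, 5 per group. Dosing was b.i.d.×10, except that on days 5 and 6 a single double-dose injection was given. The % weight change was recorded at day 7.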

[36] = target: Dihydrofolate reductase (Lactobacillus casei) (UniProt P00381); conditions: Lacticaseibacillus casei
[37] = target: Dihydrofolate reductase (Lactobacillus casei) (UniProt P00381); conditions: Lacticaseibacillus casei; remark: listed apart in the source
[38] = target: T1, Dihydrofolate reductase (Mus musculus)
[39] = system: Carboxypeptidase G1 (Pseudomonas); assay: Tested for substrate activity of compound for Carboxypeptidase G1

Dihydrofolate reductase (Lactobacillus casei), sequence (P00381 whole entry): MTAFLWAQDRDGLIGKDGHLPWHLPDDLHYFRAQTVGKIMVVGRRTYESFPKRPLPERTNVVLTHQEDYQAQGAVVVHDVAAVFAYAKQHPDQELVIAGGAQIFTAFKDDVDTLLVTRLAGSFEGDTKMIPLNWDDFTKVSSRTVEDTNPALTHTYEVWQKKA

CN(Cc1cnc2nc(N)nc(N)c2n1)c1ccc(C(=O)NC(CCCC(=O)O)C(=O)O)cc1 (stereo unspecified) showed a Ki [1] of 2770 nM, a Ki [2] of 3220 nM and an ID50 [3] of 1.4 nM. For the same compound, the ID50 [4] was 39 nM, the IC50 (L1210) was 30 nM and the ILS (Mus musculus [5]) was 89%. It also gave an ILS (Mus musculus [6]) of 100%, an ILS (Mus musculus [7]) of 29% and an ILS (Mus musculus [8]) of 18%. The ILS (Mus musculus [9]) was 100%, the ILS (Mus musculus [10]) was 133% and the ILS (Mus musculus [11]) was 56%. For the same compound, the ILS (Mus musculus [12]) was 41%, the ILS (Mus musculus [13]) was 55% and the ILS (Mus musculus [14]) was 44%. For the same compound, the ILS (Mus musculus [15]) was 133%, the Weight change (Mus musculus [16]) was -3% and the Weight change (Mus musculus [17]) was -7%. The Weight change (Mus musculus [18]) was 7%, the Weight change (Mus musculus [19]) was 10% and the T/C (Mus musculus [20]) was 14. The T/C (Mus musculus [21]) was 12, the T/C (Mus musculus [22]) was 13 and the T/C (Mus musculus [23]) was 14. It also gave a T/C (Mus musculus [24]) of 21, a T/C (Mus musculus [25]) of 17 and a T/C (Mus musculus [26]) of 18. The T/C (Mus musculus [27]) was 11, the T/C (Mus musculus [28]) was 10 and the T/C (Mus musculus [29]) was 18. The Weight change (Mus musculus [30]) was 2%, the Weight change (Mus musculus [31]) was 7% and the Weight change (Mus musculus [32]) was -6%. It also gave a T/C (Mus musculus [33]) of 21, a Weight change (Mus musculus [34]) of 2% and a Weight change (Mus musculus [35]) of -3%. It also gave an ID50 [36] of 12 nM, an ID50 [37] of 6.9 nM and an ID50 [38] of 6.7 nM. It also gave a Km [39] of 196 µM and a Vmax [39] of 0.124 min⁻¹.
